Only some compounds are listed: those with a hit (about 4.3% of all), similar ones and a draw of the others.
AHR act: AHR activators, primary screen, cell-based, luminescence, luciferase reporter, human; AHR-responsive luciferase reporter cells; AID 2796, 2010; Aryl hydrocarbon receptor (Homo sapiens), P35869; 320,000 tested, 2.5% active; activation, % at 5 µM; in the data active = activation above about 47%;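 note: 0% = vehicle wells and 100% = reference agonist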
Target sequence (P35869 whole entry, looked up): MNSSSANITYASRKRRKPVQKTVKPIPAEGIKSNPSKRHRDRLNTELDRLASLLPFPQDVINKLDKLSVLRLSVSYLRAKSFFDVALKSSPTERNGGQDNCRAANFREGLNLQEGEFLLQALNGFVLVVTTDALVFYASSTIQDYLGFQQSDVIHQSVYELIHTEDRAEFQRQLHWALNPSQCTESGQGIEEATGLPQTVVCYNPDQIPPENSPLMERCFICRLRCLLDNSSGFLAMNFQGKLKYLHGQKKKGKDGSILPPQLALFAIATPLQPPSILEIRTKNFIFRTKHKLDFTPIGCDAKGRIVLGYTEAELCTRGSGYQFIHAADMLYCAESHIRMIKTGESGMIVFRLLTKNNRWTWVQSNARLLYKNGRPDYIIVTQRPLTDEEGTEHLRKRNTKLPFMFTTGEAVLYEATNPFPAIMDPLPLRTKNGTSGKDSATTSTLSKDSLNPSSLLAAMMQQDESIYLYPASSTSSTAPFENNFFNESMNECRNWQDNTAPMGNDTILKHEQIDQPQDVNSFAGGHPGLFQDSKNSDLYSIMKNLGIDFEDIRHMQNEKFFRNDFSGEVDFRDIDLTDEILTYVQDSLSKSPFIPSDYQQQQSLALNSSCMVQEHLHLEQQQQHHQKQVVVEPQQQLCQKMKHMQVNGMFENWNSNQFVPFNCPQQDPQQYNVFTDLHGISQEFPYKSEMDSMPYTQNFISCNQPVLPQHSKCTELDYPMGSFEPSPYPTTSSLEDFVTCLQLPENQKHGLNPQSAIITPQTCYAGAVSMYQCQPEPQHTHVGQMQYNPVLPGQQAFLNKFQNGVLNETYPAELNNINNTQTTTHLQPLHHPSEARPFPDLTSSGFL
SR-BI DiI-HDL act: activators of SR-BI mediated DiI-HDL uptake, primary screen, ldlA[mSR-BI] CHO cells, DiI fluorescence | activation, % at 12.5 µM | 3 h; 100 = double the neutral-control signal | 320,000 tested, 0.096% active;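 active = mean replicate activation of at least 60% and every replicate at or above 60%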;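 note: 0% = median plate neutral-control signal and 100% = twice that signal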
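Test system: SR-BI-overexpressing, LDLR-lacking CHO cells; Also added: labelled HDL, 10 µg/mL; Measured by: bottom-read cell fluorescence after medium removal, ex 550/em 595 nm; Timing: 3 h uptake period with compound, 37 °C; Buffer or medium: F12, 0.5% BSA, 25 mM HEPES; Doses: single compound concentration, delivered by pin transfer.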
CR mimetic SO: reduction of superoxide in aged yeast, primary screen, HTS. superoxide response (% of plate mean), % at 10 µM. AID 2690, 2010. 330,000 tested, 0.18% active. S. cerevisiae aged cells, superoxide DHE fluorescence; stronger effect = lower value;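 active = superoxide response under a set limit, about three screen SD below normal, cut at about 65% in these data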;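 note: yeast aged for seven days with compound at 30 °C before DHE staining; 100% = average MFI of all compound-treated wells on the plate with controls excluded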
SR-BI HDL uptake: inhibitors of SR-BI mediated HDL lipid uptake, primary screen, ldlA[mSR-BI] cells, fluorescence, single point; ldlA[mSR-BI] CHO cells, DiI-HDL uptake fluorescence, 3 h; 320,000 tested, 0.96% active; inhibition, % at 12.5 µM; Scavenger receptor class B member 1 (Mus musculus), Q61009;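 active = mean replicate inhibition of at least 70% and a set share of replicates each scoring 70 or more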;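 note: 0% = median of neutral control wells and 100% = median of positive control wells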
Hep lipid drop: inhibitors of hepatocyte lipid droplet formation, primary screen, imaging, high-throughput imaging, BODIPY stain; AML12 mouse hepatocytes, oleate lipid droplets; inhibition, % at 6.5 µM; 240,000 tested, 0.4% active;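 active = lipid droplet intensity inhibited by at least 50%, with more than 500 cells counted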
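material = mouse AML12 hepatocyte cell line, fixed after treatment | also added = 100 µM oleic acid challenge | doses = compound at 6.5 µM only | schedule = overnight exposure | technique = Image-based BODIPY and DAPI two-channel analysis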
SMARCA2 act: SMARCA2 (BRM) function activators, primary screen, cell-based, luminescence, high throughput; MG213 cells, MMTV-luciferase reporter, dexamethasone, overnight; activation, % at 9.1 µM; 370,000 tested, 1% active; in the data active = activation above about 7.8%;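 note: 0% = vehicle wells and 100% = reference activator wells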
Superoxide pick: superoxide lowering in aged yeast cells, confirmation, cherry picked compounds; S. cerevisiae aging, superoxide DHE fluorescence; stronger effect = lower value; shares compounds with CR mimetic SO; superoxide response (% of plate), % at 10 µM; 850 tested, 1% active;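 active = superoxide signal below 65% of the plate average of sample wells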;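 note: cells aged with compound for 7 days at 30 degrees C before staining; 100% equals mean DHE fluorescence of all compound wells on the plate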
DHE counter: DHE quenching or ROS scavenging interference in aged yeast, artefact control for yeast caloric restriction mimetic project, S. cerevisiae BY4741, flow cytometry | shares compounds with CR mimetic SO | DHE fluorescence; stronger effect = lower value | fluorescence response, % at 10 µM | 850 tested, under 10 active | AID 435000, 2010;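 active = fluorescence response below 15%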;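 note: percent of the mean fluorescence averaged over all compound wells on the plate; lower means stronger quenching of DHE signal or ROS scavenging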
Active calls of the source: *; / = no result given.

SMILES | AHR act | SR-BI DiI-HDL act | CR mimetic SO | SR-BI HDL uptake | Hep lipid drop | SMARCA2 act | Superoxide pick | DHE counter
COc1ccc(CCNC(=O)c2ccc(OCC(=O)N3CCOCC3)c(OC)c2)cc1OC | 1 | -24 | 64* | 24 | -4 | -1 | 100 | 104
CC(C)c1ccc(NC2CCCN(C(=O)c3cccnc3)C2)cc1 (configuration not stated) | 47 | 6 | 93 | -6 | -1 | -2 | / | /
O=C(Nc1ccc2c(c1)OCO2)OC1CCC12CCCCC2 (configuration not stated) | / | / | / | / | / | 2 | / | /
COc1cc(OC)cc(C(=O)O/N=C(\N)c2ccncc2)c1 | 5 | 2 | 62* | -2 | -19 | -1 | 112 | 110
Cn1c(=O)c2[nH]c(N3CCCCC3)nc2n(C)c1=O | 10 | 6 | 65* | -6 | 25 | -1 | 80 | 90
COC(=O)c1ccc2c(C(C)c3ccccc3O)c[nH]c2c1 (configuration not stated) | / | / | / | / | / | -5 | / | /
COc1cc(C(=O)Nc2ccc(N(C)C)cc2)c([N+](=O)[O-])cc1OC | 6 | -17 | 84 | 17 | 1 | 3 | / | /
O=C(NC1CCCc2c1cnn2-c1ccc(F)cc1F)c1ccccn1 (configuration not stated) | 11 | 5 | 117 | -5 | 32 | -4 | / | /
Cc1ccc(C(=O)N2CCN(c3ccccc3Cl)CC2)cc1[N+](=O)[O-] | 4 | -29 | 73 | 29 | -2 | 0 | 92 | 99
Cc1ccc2c(c1)C1C=CCC1C(C(=O)O)N2 (configuration not stated) | 2 | / | 103 | / | 38 | / | / | /
Cc1ccc(NC(=O)CSc2nnc(C)c(=O)n2N)c(C)c1 | 30 | 30 | 93 | -30 | 22 | 0 | / | /
CC(C)N1C(=O)C2(OCCCO2)c2cc(Br)ccc21 | -1 | 8 | 60* | -8 | 1 | 0 | 122 | 110
COC(=O)COc1ccc(/C=C2/SC(=O)N(CC(=O)N3CCCC3)C2=O)cc1Br | 3 | 8 | 110 | -8 | / | -4 | / | /
Cc1ccc(-c2nnc(Nc3ccc4c(c3)OCO4)c3ccccc23)cc1S(N)(=O)=O | 36 | -25 | 110 | 25 | -5 | 0 | 99 | 94
c1ccc2c(c1)nc(CN1CCOCC1)n1c3ccccc3nc21 | 4 | 12 | 90 | -12 | 31 | -1 | / | /
CC(=O)C1=C(O)C(=O)N(CCc2ccccc2)C1c1ccccc1[N+](=O)[O-] (configuration not stated) | 49* | 10 | 59* | -10 | 11 | 0 | 107 | 97
COc1ccc(Nc2nc(C)nc3c2oc2ccccc23)cc1 | 11 | 9 | 90 | -9 | -9 | -2 | / | /
Cc1nnc(SCc2ccc(Cl)c(Cl)c2)s1 | -9 | 16 | 60* | -16 | -5 | -4 | 108 | 90
O=C(C1CCCO1)N1CCN(c2c3c(nc4cc(-c5ccc(F)cc5)nn24)CCC3)CC1 (configuration not stated) | 29 | -25 | 63* | 25 | / | 3 | 98 | 103
O=C(CN1CCN(c2ccccn2)CC1)Nc1cccc(C(F)(F)F)c1 | 2 | 19 | 105 | -19 | / | 0 | 98 | 90
CC(=O)c1c(-c2ccccc2)c2cc([N+](=O)[O-])ccc2[nH]c1=O | 4 | 0 | 59* | 0 | 6 | -2 | 111 | 106
COc1cc(C)c(Cl)cc1S(=O)(=O)N1CCCC1 | 0 | 20 | 100 | -20 | -24 | -2 | 103 | 90
CCn1c2ccccc2c2cc(NC(=O)CC(C)=O)ccc21 | 57* | -3 | 95 | 3 | -19 | 0 | 101 | 93
O=C(NN=C1CCCC1)c1cc(-c2ccccc2)n[nH]1 | 23 | 6 | 72 | -6 | -4 | 0 | / | /
Cc1c(C)n(CC(O)CN2CCCCC2)c2ccccc12 (configuration not stated) | 1 | / | 88 | -20 | / | -2 | / | /
SMILES | AHR act | SR-BI DiI-HDL act | CR mimetic SO | SR-BI HDL uptake | Hep lipid drop | SMARCA2 act | Superoxide pick | DHE counter
COc1cc(CO)c(Br)cc1OCC(=O)Nc1ccccc1C | 2 | -25 | 64* | 25 | -8 | 0 | 105 | 102
CSc1ccccc1C(=O)N1CCN(c2ccc(F)cc2)CC1 | -1 | -2 | 95 | 2 | 15 | -1 | 109 | 90
COc1ccc(Cl)cc1S(=O)(=O)N1CCCC1=O | 0 | 24 | 98 | -24 | -7 | -1 | 109 | 99
N#C/C(=N\Nc1c(Cl)cccc1Cl)C(=O)NN | -2 | 10 | 94 | -10 | -14 | -1 | 110 | 119
O=C1C=C(NC2=CC3OC(c4ccccc4)OCC3OC2=O)CCC1 (configuration not stated) | 0 | 21 | 60* | -21 | -4 | -1 | 114 | 103
COc1ccc(CCNc2nc(=S)[nH]c3cc(OC)c(OC)cc23)cc1OC | 1 | -20 | 63* | 20 | 24 | -1 | 99 | 97
CC(=O)n1cc([C@H]2C=C(C(=O)N3CCN(Cc4ccccc4)CC3)O[C@@H](OCCCCO)C2)c2ccccc21 | 12 | 2 | 97 | -2 | 2 | / | / | /
COc1ccccc1NC(=O)c1cc(-c2ccc(OC)c(OC)c2)nc2ccccc12 | / | -52 | / | 52 | 0 | -2 | / | /
O=C(Cc1ccccc1)NCc1ccncc1 | 1 | 7 | 57* | -7 | 4 | 1 | 102 | 97
COc1cccc(NC(=O)Nc2ccc3c(c2)nc(C)n3C)c1 | -13 | 10 | 61* | -10 | -4 | 5 | 108 | 112
COC(=O)[C@]12C[C@H](CC(=O)NCC34CC5CC(CC(C5)C3)C4)C(=O)N(Cc3ccco3)C1=C[C@H](C1CCCC1)O[C@@H]2C | / | / | / | / | / | -2 | / | /
Cc1ccc(N=C2NC(=O)/C(=C/c3cccs3)S2)cc1C | 6 | -15 | 59* | 15 | -2 | 3 | 94 | 90
C=CCNc1ncnc2c1cnn2-c1ccc(C)cc1C | 6 | 3 | 98 | -3 | -4 | 0 | 101 | 98
O=C(Nc1c(F)cccc1F)c1cnc(N2CCN(c3ccccn3)CC2)c2ccccc12 | 23 | -42 | 102 | 42 | 32 | -5 | / | /
CCC(C)(C)c1ccc(OCCCC[n+]2ccccc2)c(C(C)(C)CC)c1 | -3 | 46 | 81 | -46 | -30 | -7 | 94 | 93
COc1cc(C)c(Br)cc1S(=O)(=O)N1CCCC1 | -4 | -11 | 102 | 11 | -7 | 1 | 100 | 95
CC(=O)n1c2ccccc2c2ccccc21 | 4 | 10 | 103 | -10 | / | -4 | 95 | 92
COc1ccccc1-c1nnc(NC(=O)c2ccc(S(=O)(=O)N3CCOCC3)cc2)o1 | 14 | 8 | 93 | -8 | -11 | -2 | 91 | 93
Cc1ccc(NC2=NCCC2)cc1Cl | 5 | 18 | 65* | -18 | -4 | -3 | 91 | 100
O=C(NC1CCCCC1)C(c1ccncc1)N(C(=O)c1csnn1)c1ccccc1F (configuration not stated) | 0 | -1 | 65* | 1 | -8 | -5 | 92 | 99

Screening results (PubChem)
